Reference: ChEMBL document CHEMBL1909581, “Growth inhibition of human lung cancer cells via down-regulation of epidermal growth factor receptor signaling by yuanhuadine, a daphnane diterpene from Daphne genkwa” (J Nat Prod, 2011)
Calls of active or inactive are those of the source. No cut-off for these calls is given here.

Key:
SW480 = assay: Antiproliferative activity against human SW480 cells after 3 days by SRB assay; assay type: functional, cell-based; settings: SW480, 72 h
How it was run: (§1)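 Cells seeded at 5 × 10^4 cells/mL and exposed to a range of concentrations for 3 days. Fixed with 10% TCA, then SRB stain read. Growth expressed as % of solvent-treated control. IC50 obtained by nonlinear regression of percent survival versus concentration.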

A549 [1] = assay: Downregulation of phosphorylated Rb expression in human A549 cells at G1 phase at 5 to 100 nM after 24 to 48 hrs by Western blot analysis; assay type: functional, cell-based
How it was run: (§2)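 A549 cells treated with a range of concentrations for 24 or 48 h. Lysates run on 6–15% SDS-PAGE and blotted to PVDF, blocked in 5% milk/PBST. Primary antibodies overnight at 4 °C, secondary 2 h at room temperature, ECL detection. Representative of three independent experiments.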

[2] = target: Serine/threonine-protein kinase mTOR (Homo sapiens) (UniProt P42345); assay: Inhibition of MTOR-mediated 4EBP1 phosphorylation in human A549 cells at 20 nM after 24 to 48 hrs by Western blot analysis; assay type: cell-based
How it was run: (§3)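 A549 cells (RPMI 1640, 10% FBS, 37 °C, 5% CO2) exposed to the compound at various concentrations for 24 or 48 h. Lysates run on 6–15% SDS-PAGE, transferred to PVDF, probed with primary antibodies overnight at 4 °C, and detected by ECL. Blots shown are representative of three independent experiments.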

A549 [3] = assay: Cell cycle arrest in human A549 cells assessed as accumulation at Sub-G1 phase at 100 nM after 24 hrs by propidium iodide staining-based flow cytometric analysis (reference value: 0.2 %); assay type: functional
A549 [4] = assay: Cell cycle arrest in human A549 cells assessed as accumulation at S phase at 20 nM after 24 hrs by propidium iodide staining-based flow cytometric analysis (reference value: 31.6 %); assay type: functional
A549 [5] = assay: Antiproliferative activity against human A549 cells after 3 days by SRB assay; assay type: functional, cell-based; settings: A549, 72 h; how it was run: as §1
[6] = target: Serine/threonine-protein kinase mTOR (Homo sapiens) (UniProt P42345); assay: Inhibition of MTOR-mediated p70S6K activation in human A549 cells at 20 nM after 24 to 48 hrs by Western blot analysis; assay type: cell-based; how it was run: as §3
[7] = target: Mitogen-activated protein kinase; ERK1/ERK2 (Homo sapiens) (UniProt P27361+P28482); assay: Inhibition of ERK1/2 in human A549 cells at 5 to 40 nM after 24 hrs by Western blot analysis; assay type: cell-based; how it was run: as §3
Sequence of Mitogen-activated protein kinase; ERK1/ERK2 (Homo sapiens) (P27361 whole entry, looked up): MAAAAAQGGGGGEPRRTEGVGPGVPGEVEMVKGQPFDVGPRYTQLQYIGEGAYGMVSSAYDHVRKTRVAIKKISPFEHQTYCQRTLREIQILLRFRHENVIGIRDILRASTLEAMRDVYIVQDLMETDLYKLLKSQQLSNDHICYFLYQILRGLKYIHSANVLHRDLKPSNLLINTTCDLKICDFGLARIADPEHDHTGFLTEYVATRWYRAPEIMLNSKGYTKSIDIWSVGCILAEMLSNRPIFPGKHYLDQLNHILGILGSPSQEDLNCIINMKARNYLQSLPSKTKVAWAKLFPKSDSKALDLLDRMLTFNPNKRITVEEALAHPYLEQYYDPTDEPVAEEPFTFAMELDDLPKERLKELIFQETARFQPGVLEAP
Sequence of Mitogen-activated protein kinase; ERK1/ERK2 (Homo sapiens) (P28482 whole entry, looked up): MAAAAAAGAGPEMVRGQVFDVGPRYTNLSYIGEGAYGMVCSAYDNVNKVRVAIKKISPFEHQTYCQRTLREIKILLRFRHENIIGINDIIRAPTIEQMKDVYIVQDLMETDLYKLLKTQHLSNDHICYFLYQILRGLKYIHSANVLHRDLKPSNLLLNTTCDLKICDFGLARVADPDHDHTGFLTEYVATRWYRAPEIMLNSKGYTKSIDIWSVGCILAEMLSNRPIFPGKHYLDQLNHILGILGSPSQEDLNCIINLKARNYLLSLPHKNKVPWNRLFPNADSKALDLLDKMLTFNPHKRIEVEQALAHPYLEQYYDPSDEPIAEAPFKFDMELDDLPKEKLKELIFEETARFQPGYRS

A549 [8] = assay: Cell cycle arrest in human A549 cells assessed as accumulation at Sub-G1 phase at 20 nM after 24 hrs by propidium iodide staining-based flow cytometric analysis (reference value: 0.2 %); assay type: functional
A549 [9] = assay: Cell cycle arrest in human A549 cells assessed as accumulation at G0/G1 phase at 20 nM after 24 hrs by propidium iodide staining-based flow cytometric analysis (reference value: 49.6 %); assay type: functional
A549 [10] = assay: Cell cycle arrest in human A549 cells assessed as accumulation at Sub-G1 phase at 20 nM after 48 hrs by propidium iodide staining-based flow cytometric analysis (reference value: 0.2 %); assay type: functional
A549 [11] = assay: Antitumor activity against human A549 cells xenografted in BALB/c mouse assessed as inhibition of tumor growth at 0.2 mg/kg, po once daily for 14 days measured for 27 days relative to control; assay type: functional, organism-based; set-up: dose 0.2 mg/kg
How it was run: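 Female nu/nu nude mice given 3 × 10^6 A549 cells sc into the right flank, in 200 μL medium. At ~100 mm3, randomized into groups of five. Dosed orally once daily for 14 days in 100 μL ethanol–Tween 80–water (1:1:98), vehicle as control. Tumor volume measured by caliper every 2–3 days; body weight monitored.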

Mus musculus = assay: Toxicity in BALB/c mouse xenografted with human A549 cells in assessed as overt signs at 0.5 mg/kg, po once daily for 14 days measured for 27 days relative to control; assay type: organism-based; set-up: dose 0.5 mg/kg, route oral; settings: in vivo, 648 h
How it was run: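 Female nu/nu mice were injected sc in the right flank with 3 × 10^6 A549 cells. At about 100 mm3 tumour volume, mice were randomised into groups of five. Compound was given orally at 0.2 or 0.5 mg/kg once daily for 14 days in ethanol/Tween 80/H2O (1:1:98). Body weight and overt toxicity were monitored against vehicle controls.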

[12] = target: Hepatocyte growth factor receptor (Homo sapiens) (UniProt P08581); assay: Inhibition of c-Met-mediated ERK1/2 phosphorylation in HGF-stimulated human A549 cells pretreated at 5 to 100 nM by Western blot analysis; assay type: cell-based
Sequence of Hepatocyte growth factor receptor (Homo sapiens) (P08581 whole entry): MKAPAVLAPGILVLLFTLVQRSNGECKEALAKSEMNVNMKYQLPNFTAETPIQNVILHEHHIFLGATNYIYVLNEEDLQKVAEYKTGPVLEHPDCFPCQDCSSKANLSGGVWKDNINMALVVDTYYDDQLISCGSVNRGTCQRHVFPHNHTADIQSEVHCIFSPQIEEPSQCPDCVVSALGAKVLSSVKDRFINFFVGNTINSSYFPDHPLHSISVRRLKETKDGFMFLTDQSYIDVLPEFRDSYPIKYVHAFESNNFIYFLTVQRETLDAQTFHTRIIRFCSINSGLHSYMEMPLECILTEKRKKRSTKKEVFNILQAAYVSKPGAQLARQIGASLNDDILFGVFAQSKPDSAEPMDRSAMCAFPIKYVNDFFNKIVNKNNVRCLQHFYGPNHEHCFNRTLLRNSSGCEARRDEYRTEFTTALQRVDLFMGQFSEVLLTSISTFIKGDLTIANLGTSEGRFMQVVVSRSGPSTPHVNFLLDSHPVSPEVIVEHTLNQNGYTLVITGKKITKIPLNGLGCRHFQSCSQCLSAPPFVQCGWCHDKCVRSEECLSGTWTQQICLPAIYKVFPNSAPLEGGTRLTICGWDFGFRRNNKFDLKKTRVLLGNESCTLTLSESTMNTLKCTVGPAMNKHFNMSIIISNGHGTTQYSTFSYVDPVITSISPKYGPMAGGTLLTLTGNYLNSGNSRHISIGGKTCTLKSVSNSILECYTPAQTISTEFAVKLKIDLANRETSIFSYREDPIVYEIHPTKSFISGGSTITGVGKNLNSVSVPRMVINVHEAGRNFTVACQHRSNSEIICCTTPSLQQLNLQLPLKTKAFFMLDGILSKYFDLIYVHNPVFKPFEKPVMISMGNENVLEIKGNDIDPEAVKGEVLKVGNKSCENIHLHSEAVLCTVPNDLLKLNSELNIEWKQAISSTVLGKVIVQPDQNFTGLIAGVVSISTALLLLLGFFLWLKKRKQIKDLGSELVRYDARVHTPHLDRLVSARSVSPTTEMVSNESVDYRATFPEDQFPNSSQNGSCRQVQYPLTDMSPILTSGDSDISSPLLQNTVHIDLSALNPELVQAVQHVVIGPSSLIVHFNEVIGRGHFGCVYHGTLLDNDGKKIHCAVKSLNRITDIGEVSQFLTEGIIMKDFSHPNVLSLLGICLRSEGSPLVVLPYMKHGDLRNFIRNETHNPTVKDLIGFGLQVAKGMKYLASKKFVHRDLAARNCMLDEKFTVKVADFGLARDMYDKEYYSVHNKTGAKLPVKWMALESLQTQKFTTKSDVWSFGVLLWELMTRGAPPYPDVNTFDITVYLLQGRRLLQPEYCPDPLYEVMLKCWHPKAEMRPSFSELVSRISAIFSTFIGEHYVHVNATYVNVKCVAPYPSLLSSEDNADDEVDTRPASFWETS
How it was run: (§4)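 A549 cells pretreated for 2 h with the compound at 5, 20 or 100 nM, then stimulated with HGF (50 ng/mL) for 10 min. c-Met and its downstream signalling proteins read by Western blot (SDS-PAGE, PVDF transfer, ECL detection).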

[13] = target: Hepatocyte growth factor receptor (Homo sapiens) (UniProt P08581); assay: Inhibition of c-Met-mediated MTOR phosphorylation in HGF-stimulated human A549 cells pretreated at 5 to 100 nM by Western blot analysis; assay type: cell-based; how it was run: as §4
A549 [14] = assay: Cell cycle arrest in human A549 cells assessed as accumulation at G0/G1 phase at 5 nM after 24 hrs by propidium iodide staining-based flow cytometric analysis (reference value: 49.6 %); assay type: functional
A549 [15] = assay: Cell cycle arrest in human A549 cells assessed as accumulation at G2/M phase at 100 nM after 24 hrs by propidium iodide staining-based flow cytometric analysis (reference value: 18.9 %); assay type: functional
[16] = target: Epidermal growth factor receptor (Homo sapiens) (UniProt P00533); assay: Inhibition of EGFR phosphorylation in […]-stimulated human A549 cells pretreated at 20 nM by Western blot analysis; assay type: cell-based
Sequence of Epidermal growth factor receptor (Homo sapiens) (P00533 whole entry): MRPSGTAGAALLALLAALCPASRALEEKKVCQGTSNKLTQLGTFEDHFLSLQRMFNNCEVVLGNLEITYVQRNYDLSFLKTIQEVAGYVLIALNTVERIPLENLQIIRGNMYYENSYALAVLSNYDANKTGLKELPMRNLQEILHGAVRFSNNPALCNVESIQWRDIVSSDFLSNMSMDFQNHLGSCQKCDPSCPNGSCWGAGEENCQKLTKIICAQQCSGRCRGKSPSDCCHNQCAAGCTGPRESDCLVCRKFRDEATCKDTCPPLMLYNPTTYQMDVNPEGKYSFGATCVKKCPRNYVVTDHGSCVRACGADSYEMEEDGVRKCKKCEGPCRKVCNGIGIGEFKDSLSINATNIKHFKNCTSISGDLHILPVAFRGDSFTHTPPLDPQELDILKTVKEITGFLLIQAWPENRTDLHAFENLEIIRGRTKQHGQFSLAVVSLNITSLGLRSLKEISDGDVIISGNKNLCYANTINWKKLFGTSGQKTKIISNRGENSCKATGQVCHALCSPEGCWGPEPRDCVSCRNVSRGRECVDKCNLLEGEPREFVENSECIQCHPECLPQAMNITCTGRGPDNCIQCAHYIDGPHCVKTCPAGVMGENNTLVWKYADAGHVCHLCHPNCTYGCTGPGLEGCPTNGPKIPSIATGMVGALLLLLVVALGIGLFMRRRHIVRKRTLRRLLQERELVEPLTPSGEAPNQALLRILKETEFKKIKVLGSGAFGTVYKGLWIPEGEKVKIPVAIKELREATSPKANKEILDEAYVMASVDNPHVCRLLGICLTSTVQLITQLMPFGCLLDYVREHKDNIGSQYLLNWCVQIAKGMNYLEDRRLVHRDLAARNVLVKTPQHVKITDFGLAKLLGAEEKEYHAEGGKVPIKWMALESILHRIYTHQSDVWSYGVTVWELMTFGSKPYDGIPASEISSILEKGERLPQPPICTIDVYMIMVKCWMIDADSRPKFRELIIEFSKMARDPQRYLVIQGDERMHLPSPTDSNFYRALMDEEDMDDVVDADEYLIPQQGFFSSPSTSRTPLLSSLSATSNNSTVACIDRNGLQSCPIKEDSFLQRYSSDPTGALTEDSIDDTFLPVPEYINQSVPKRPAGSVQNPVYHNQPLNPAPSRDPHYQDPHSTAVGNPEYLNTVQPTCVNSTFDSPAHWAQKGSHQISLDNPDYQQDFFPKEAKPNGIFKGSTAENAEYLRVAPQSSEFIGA
How it was run: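 A549 cells serum-starved 24 h, pretreated with 20 nM for 2 h, then stimulated with EGF (10 ng/mL) for 10 min. EGFR, Akt and ERK phosphorylation and levels assessed by Western blot.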

[17] = target: Hepatocyte growth factor receptor (Homo sapiens) (UniProt P08581); assay: Inhibition of c-Met-mediated FAK phosphorylation in HGF-stimulated human A549 cells pretreated at 5 to 100 nM by Western blot analysis; assay type: cell-based; how it was run: as §4
A549 [18] = assay: Cell cycle arrest in human A549 cells assessed as accumulation at G2/M phase at 5 nM after 24 hrs by propidium iodide staining-based flow cytometric analysis (reference value: 18.9 %); assay type: functional
[19] = Antiproliferative activity against human H1299 cells after 3 days by SRB assay; assay type: functional, cell-based; settings: NCI-H1299, 72 h; how it was run: as §1
A549 [20] = assay: Cell cycle arrest in human A549 cells assessed as accumulation at S phase at 5 nM after 48 hrs by propidium iodide staining-based flow cytometric analysis (reference value: 31.6 %); assay type: functional
A549 [21] = assay: Downregulation of CDK4 expression in human A549 cells at G1 phase at 5 to 100 nM after 24 to 48 hrs by Western blot analysis; assay type: functional, cell-based; how it was run: as §2
SK-MES-1 = assay: Antiproliferative activity against human SK-MES cells after 3 days by SRB assay; assay type: functional, cell-based; settings: SK-MES-1, 72 h; how it was run: as §1
A549 [22] = assay: Cell cycle arrest in human A549 cells assessed as accumulation at Sub-G1 phase at 5 nM after 48 hrs by propidium iodide staining-based flow cytometric analysis (reference value: 0.2 %); assay type: functional
A549 [23] = assay: Cell cycle arrest in human A549 cells assessed as accumulation at S phase at 5 nM after 24 hrs by propidium iodide staining-based flow cytometric analysis (reference value: 31.6 %); assay type: functional

With C=C(C)[C@@]12O[C@@]3(/C=C/C=C/CCCCC)O[C@@H]1[C@@H]1[C@@H]4O[C@]4(CO)[C@@H](O)[C@]4(O)C(=O)C(C)=C[C@H]4[C@@]1(O3)[C@H](C)[C@H]2OC(C)=O [YUANHUADINE] the IC50 (SW480) was 11.8 µM, the Activity (A549 [1]) was “Active” and the inhibition [2] was “Active”. It also gave an Activity (A549 [3]) of 0.3%, an Activity (A549 [4]) of 7.3% and an IC50 (A549 [5]) of 12 nM. The inhibition [6] was “Active”, the inhibition [7] was “Active” and the Activity (A549 [8]) was 1.8%. The Activity (A549 [9]) was 68.2%, the Activity (A549 [10]) was 0.4% and the “growth inhibition (GI)” value (A549 [11]) was “Active”. The Activity (Mus musculus) was “Non-toxic”, the inhibition [12] was “Active” and the inhibition [13] was “Active”. The Activity (A549 [14]) was 67%, the Activity (A549 [15]) was 28% and the inhibition [16] was “Active”. For the same molecule, the inhibition [17] was “Active”, the Activity (A549 [18]) was 27.5% and the IC50 [19] was 5.6 µM. The Activity (A549 [20]) was 12%, the Activity (A549 [21]) was “Active” and the IC50 (SK-MES-1) was < 1 pM. The Activity (A549 [22]) was 7.5% and the Activity (A549 [23]) was 5.5%.
